How the values were obtained:
[1] = biological target: T1, C-C chemokine receptor type 2 (Homo sapiens, UniProt P41597); assay: Displacement of [125I]hMCP1 from human CCR2 receptor expressed in CHO cells; assay type: cell-based
How it was run: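 CHO cells expressing human CCR2b (5 × 10⁴) incubated 60 min at room temperature with ¹²⁵I-hMCP-1 (20–50 pM) plus varied competitor concentrations in 50 mM Hepes, 5 mM MgCl₂, 1 mM CaCl₂, pH 7.4. Stopped by filtration on polyethyleneimine-presoaked GF/B filters, washed with 25 mM Hepes pH 7.5/500 mM NaCl. IC50 is the average of triplicate measurements.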
Target sequence in this assay (P41597 whole entry): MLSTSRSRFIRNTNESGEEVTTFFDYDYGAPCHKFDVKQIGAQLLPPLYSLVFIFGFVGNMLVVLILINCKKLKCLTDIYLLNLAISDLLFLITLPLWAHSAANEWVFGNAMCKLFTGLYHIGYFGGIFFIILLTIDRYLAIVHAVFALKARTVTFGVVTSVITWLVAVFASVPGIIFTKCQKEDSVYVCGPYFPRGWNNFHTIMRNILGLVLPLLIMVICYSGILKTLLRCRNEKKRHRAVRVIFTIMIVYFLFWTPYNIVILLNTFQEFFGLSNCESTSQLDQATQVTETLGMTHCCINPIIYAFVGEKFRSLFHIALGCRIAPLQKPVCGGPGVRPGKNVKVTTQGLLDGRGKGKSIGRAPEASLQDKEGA

[2] = biological target: T1, C-C chemokine receptor type 2; assay: Displacement of [125I]hMCP1 from human CCR2 receptor expressed in CHO cells at 1 uM; assay type: cell-based
Target sequence in this assay (P41597 whole entry, looked up): as the sequence (P41597 whole entry) above

[3] = Oral bioavailability in Sprague-Dawley rat at 3 mg/kg; assay type: ADME, organism-based; conditions: in vivo
[4] = Oral bioavailability in Beagle dog at 2 mg/kg; assay type: ADME, organism-based, Canis lupus familiaris; conditions: in vivo
[5] = Cmax in Beagle dog at 2 mg/kg, po; assay type: ADME, organism-based, Canis lupus familiaris; design: dose 2 mg/kg, route oral; conditions: in vivo
[6] = Oral bioavailability in rhesus monkey at 2 mg/kg; assay type: ADME, organism-based, Macaca mulatta; conditions: in vivo
[7] = Cmax in Sprague-Dawley rat at 3 mg/kg, po; assay type: ADME, organism-based; design: dose 3 mg/kg, route oral; conditions: in vivo
[8] = AUC in Sprague-Dawley rat at 3 mg/kg, po; assay type: ADME, organism-based; design: dose 3 mg/kg, route oral; conditions: plasma
[9] = AUC in rhesus monkey at 2 mg/kg, po; assay type: ADME, organism-based, Macaca mulatta; design: dose 2 mg/kg, route oral; conditions: plasma
[10] = Tmax in Sprague-Dawley rat at 3 mg/kg, po; assay type: ADME, organism-based; design: dose 3 mg/kg, route oral; conditions: in vivo
[11] = Tmax in rhesus monkey at 2 mg/kg, po; assay type: ADME, organism-based, Macaca mulatta; design: dose 2 mg/kg, route oral; conditions: in vivo
[12] = Cmax in rhesus monkey at 2 mg/kg, po; assay type: ADME, organism-based, Macaca mulatta; design: dose 2 mg/kg, route oral; conditions: in vivo
[13] = AUC in Beagle dog at 2 mg/kg, po; assay type: ADME, organism-based, Canis lupus familiaris; design: dose 2 mg/kg, route oral; conditions: plasma
[14] = Tmax in Beagle dog at 2 mg/kg, po; assay type: ADME, organism-based, Canis lupus familiaris; design: dose 2 mg/kg, route oral; conditions: in vivo

Compound	IC50 [1]	other results
CC(C)[C@]1(C(=O)NCc2cc(C(F)(F)F)cc(C(F)(F)F)c2)CC[C@@H](NC2CCOCC2(O)C(F)(F)F)C1 (some centres undefined)	765 nM	–
CC(C)[C@]1(C(=O)NCc2cc(C(F)(F)F)cc(C(F)(F)F)c2)CC[C@@H](NC2CCOCC2C(F)(F)F)C1 (some centres undefined)	5.5 nM	–
CC(C)[C@]1(C(=O)NCc2cc(C(F)(F)F)cc(C(F)(F)F)c2)CC[C@@H](NC2CCOCC2F)C1 (stereo in doubt; 64)	14.3 nM	–
CC(C)[C@]1(C(=O)NCc2cc(C(F)(F)F)cc(C(F)(F)F)c2)CC[C@@H](NC2CCOCC2(C)C)C1 (some centres undefined)	230 nM	–
CCC1COCCC1N[C@@H]1CC[C@@](C(=O)NCc2cc(C(F)(F)F)cc(C(F)(F)F)c2)(C(C)C)C1 (stereo in doubt; 60)	141 nM	–
CC(C)[C@]1(C(=O)NCc2cc(C(F)(F)F)cc(C(F)(F)F)c2)CC[C@@H](NC2CCc3ccccc3C2)C1 (some centres undefined)	239 nM	–
CC(C)[C@]1(C(=O)NCc2cc(C(F)(F)F)cc(C(F)(F)F)c2)CC[C@@H](NC2CCOc3ccccc32)C1 (some centres undefined)	419 nM	–
CC(C)[C@]1(C(=O)NCc2cc(C(F)(F)F)cc(C(F)(F)F)c2)CC[C@@H](NC2CCOCC2O)C1 (some centres undefined)	51 nM	–
CC(C)[C@]1(C(=O)NCc2cc(C(F)(F)F)cc(C(F)(F)F)c2)CC[C@@H](NC2CCSC2)C1 (some centres undefined)	36 nM	–
CCCC1COCCC1N[C@@H]1CC[C@@](C(=O)NCc2cc(C(F)(F)F)cc(C(F)(F)F)c2)(C(C)C)C1 (some centres undefined)	7.8 nM	–
CC(C)[C@]1(C(=O)NCc2cc(C(F)(F)F)cc(C(F)(F)F)c2)CC[C@@H](NC2CCSCC2)C1	22 nM	–
CC(C)[C@]1(C(=O)NCc2cc(C(F)(F)F)cc(C(F)(F)F)c2)CC[C@@H](NC2CCNCC2)C1	–	Activity [2]: 21%
CC1CC(N[C@@H]2CC[C@@](C(=O)NCc3cc(C(F)(F)F)cc(C(F)(F)F)c3)(C(C)C)C2)CCO1 (some centres undefined)	28 nM	–
CC1COCCC1N[C@@H]1CC[C@@](C(=O)NCc2cc(C(F)(F)F)cc(C(F)(F)F)c2)(C(C)C)C1 (stereo in doubt; 57)	42 nM	–
CC(C)[C@]1(C(=O)NCc2cc(C(F)(F)F)cc(C(F)(F)F)c2)CC[C@@H](NC2CCCCCC2)C1	175 nM	–
CCC1COCCC1N[C@@H]1CC[C@@](C(=O)NCc2cc(C(F)(F)F)cc(C(F)(F)F)c2)(C(C)C)C1 (stereo in doubt; 46)	3 nM	–
CC1COCC(C)C1N[C@@H]1CC[C@@](C(=O)NCc2cc(C(F)(F)F)cc(C(F)(F)F)c2)(C(C)C)C1 (some centres undefined)	7 nM	–
CC1COCCC1N[C@@H]1CC[C@@](C(=O)NCc2cc(C(F)(F)F)cc(C(F)(F)F)c2)(C(C)C)C1 (stereo in doubt; 45)	1.5 nM	–
CC(C)[C@]1(C(=O)NCc2cc(C(F)(F)F)cc(C(F)(F)F)c2)CC[C@@H](NC2CCOC2)C1 (some centres undefined)	85 nM	–

Compound	IC50 [1]	other results
CC1COCCC1N[C@@H]1CC[C@@](C(=O)NCc2cc(C(F)(F)F)cc(C(F)(F)F)c2)(C(C)C)C1 (stereo in doubt; 58)	4 nM	–
CCC1COCCC1N[C@@H]1CC[C@@](C(=O)NCc2cc(C(F)(F)F)cc(C(F)(F)F)c2)(C(C)C)C1 (stereo in doubt; 62)	3 nM	–
CC(C)[C@]1(C(=O)NCc2cc(C(F)(F)F)cc(C(F)(F)F)c2)CC[C@@H](NC2CCOCC2F)C1 (stereo in doubt; 63)	259 nM	–
Cc1ccc(-c2ccc3c(c2)C=C(C(=O)Nc2ccc(C[N+](C)(C)C4CCOCC4)cc2)CCC3)cc1	28 nM	–
CC(C)[C@]1(C(=O)NCc2cc(C(F)(F)F)cc(C(F)(F)F)c2)CC[C@@H](NC2CCCOCC2)C1 (some centres undefined)	30 nM	–
CC1COCCC1N[C@@H]1CC[C@@](C(=O)NCc2cc(C(F)(F)F)cc(C(F)(F)F)c2)(C(C)C)C1 (stereo in doubt; 59)	1.2 nM	–
CC(C)[C@]1(C(=O)NCc2cc(C(F)(F)F)cc(C(F)(F)F)c2)CC[C@@H](NC2CCS(=O)(=O)CC2)C1	631 nM	–
CC(C)[C@]1(C(=O)NCc2cc(C(F)(F)F)cc(C(F)(F)F)c2)CC[C@@H](NC2CCOCC2C2CC2)C1 (some centres undefined)	123 nM	–
CC(C)[C@]1(C(=O)NCc2cc(C(F)(F)F)cc(C(F)(F)F)c2)CC[C@@H](NC2CCCCC2)C1	64 nM	–
CC(C)[C@]1(C(=O)NCc2cc(C(F)(F)F)cc(C(F)(F)F)c2)CC[C@@H](NCC2CCOCC2)C1	362 nM	–
CCC1COCCC1N[C@@H]1CC[C@@](C(=O)NCc2cc(C(F)(F)F)cc(C(F)(F)F)c2)(C(C)C)C1 (stereo in doubt; 61)	5.6 nM	–
CC(C)[C@]1(C(=O)NCc2cc(C(F)(F)F)cc(C(F)(F)F)c2)CC[C@@H](NC2CCCC2)C1	156 nM	–
CC(C)[C@]1(C(=O)NCc2cc(C(F)(F)F)cc(C(F)(F)F)c2)CC[C@@H](NC2CCOCC2F)C1 (stereo in doubt; 50)	6 nM	–
CC(C)[C@]1(C(=O)NCc2cc(C(F)(F)F)cc(C(F)(F)F)c2)CC[C@@H](NC2CCC2)C1	193 nM	–
CC(C)[C@]1(C(=O)NCc2cc(C(F)(F)F)cc(C(F)(F)F)c2)CC[C@@H](NC2CCCOC2)C1 (some centres undefined)	56 nM	–
CC(C)[C@]1(C(=O)NCc2cc(C(F)(F)F)cc(C(F)(F)F)c2)CC[C@@H](NC2CCc3ccccc32)C1 (some centres undefined)	77 nM	–
CC(C)[C@]1(C(=O)NCc2cc(C(F)(F)F)cc(C(F)(F)F)c2)CC[C@@H](NC2CCOCC2)C1	4.6 nM	–
CC(C)[C@]1(C(=O)NCc2cc(C(F)(F)F)cc(C(F)(F)F)c2)CC[C@@H](N[C@H]2CCOC[C@H]2C)C1	–	bioavailability [3]: 42%; bioavailability [4]: 28%; Cmax [5]: 422 nM; bioavailability [6]: 2%; Cmax [7]: 735 nM; AUC [8]: 0.76 µM·h; AUC [9]: 0.01 µM·h; Tmax [10]: 15 min; Tmax [11]: 60 min; Cmax [12]: 4 nM; AUC [13]: 0.62 µM·h; Tmax [14]: 45 min
CC(C)[C@]1(C(=O)NCc2cc(C(F)(F)F)cc(C(F)(F)F)c2)CC[C@@H](NC2Cc3ccccc3C2)C1	187 nM	–

— ChEMBL document CHEMBL1153317, “Design, synthesis, and structure-activity relationship of novel CCR2 antagonists” (Bioorg Med Chem Lett, 2009)
